A selection: hits, their analogues and other compounds. The true share with any hit is near 1.9%.
APJ antag – antagonists of human apelin receptor APJ, primary screen, CHO-K1 cells, beta-arrestin complementation, luminescence | inhibition, % at 20 µM | 330,000 tested, 0.32% active | P35414 | AID 2521, 2010;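 active means inhibition above about 40% at 20 µM, limit read from the data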;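 further: cells challenged with 10 nM apelin-13 agonist together with compound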
CXCR6 block – CXCR6 receptor inhibitors, primary screen, cell-based, beta-arrestin, luminescence, CHO-K1 PathHunter, 1536-well. C-X-C chemokine receptor type 6 (Homo sapiens), O00574. inhibition, % at 20 µM. 360,000 tested, 0.36% active; in the data active means inhibition above about 34%, passing the limit was not always enough;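 further: antagonist mode with CXCL16 agonist at 10 nM final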
EBI2 block – EBI2 receptor antagonists, beta-arrestin recruitment, primary screen, cell-based, luminescence, 7a,25-OHC stimulation, uHTS; G-protein coupled receptor 183 (Homo sapiens), P32249; 7a,25-OHC stimulated; inhibition, % at 5 µM; 360,000 tested, 0.81% active; AID 651636, 2012; in the data active means inhibition above about 38%;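 further: enzyme fragment complementation signal reports receptor beta-arrestin coupling in cells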
APJ ag – agonists of human apelin receptor APJ, primary screen, CHO-K1 cells, PathHunter beta-arrestin, luminescence; 0% DMSO wells, 100% apelin; activation, % at 20 µM; 330,000 tested, 0.11% active; AID 2520, 2010;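 active means activation more than six SD over the plate average, tested at 20 µM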
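Assay system: engineered CHO-K1 APJ arrestin reporter cells; Amount: 1000 CHO-K1 reporter cells seeded per well; Dosing: one dose, 20 µM compound, 1% DMSO; Times: compound stimulation 90 min at 25 °C, detection 60 min; Measured by: luminescent beta-gal fragment complementation, chemiluminescent substrate; Read-out: APJ–arrestin association signal; Controls: DMSO vs Apelin-13 10 nM.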
CCR6 antagonist – CCR6 receptor antagonists, primary screen, cell-based, CHO-K1, luminescence, beta-arrestin, uHTS; inhibition, % at 20 µM; C-C chemokine receptor type 6 (Homo sapiens), P51684; 340,000 tested, 0.49% active; AID 493098, 2011; CHO-K1 CCR6 PathHunter beta-arrestin, CCL20-stimulated;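 active means compounds whose inhibition of the agonist-driven luminescence signal at 20 µM reaches about 50%, limit read from the data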;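 further: cells stimulated with CCL20 at 14 nM final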
Target sequence (P51684 whole entry, looked up): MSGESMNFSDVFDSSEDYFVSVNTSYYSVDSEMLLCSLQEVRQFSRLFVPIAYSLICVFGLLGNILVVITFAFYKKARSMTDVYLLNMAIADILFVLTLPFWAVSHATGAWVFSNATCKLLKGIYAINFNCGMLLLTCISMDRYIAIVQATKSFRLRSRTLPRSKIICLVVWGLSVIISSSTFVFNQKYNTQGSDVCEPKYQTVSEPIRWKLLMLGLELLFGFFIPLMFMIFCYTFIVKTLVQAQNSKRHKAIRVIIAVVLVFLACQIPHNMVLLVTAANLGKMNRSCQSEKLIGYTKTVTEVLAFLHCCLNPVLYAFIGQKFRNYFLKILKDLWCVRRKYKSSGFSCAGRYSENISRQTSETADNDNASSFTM
TAG inh – inhibitors of triacylglycerol accumulation, primary screen, cell-based, uHTS, fluorescence, H9c2. H9c2 cells, Nile Red lipid (TAG) fluorescence; cells loaded with 200 µM oleic acid. inhibition, % at 12.5 µM. 230,000 tested, 0.66% active. AID 651582, 2012;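 active means pattern-corrected inhibition of lipid staining of at least 50% with the nuclear-stain viability signal not falling by more than 50%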
EBI2 antag conf – EBI2 antagonist hit retest, beta-arrestin, confirmation, cell-based, single concentration, luminescence, 7a,25-OHC stimulation | shares compounds with EBI2 block | 7a,25-OHC antagonism | inhibition, % at 5 µM | 2,400 tested, 29% active | AID 651997, 2013;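 active means inhibition of at least 50%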
EBI2 ag – EBI2 agonist activity of antagonist hits, confirmation, counter-screen for EBI2 antagonist project, cell-based, single concentration, agonist mode, luminescence; shares compounds with EBI2 block; EBI2-expressing cells, 60 min; 0% vehicle, 100% 7α,25-dihydroxycholesterol control; activation, % at 5 µM; 2,400 tested, under 10 active;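 active means activation of at least 50%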
bGal counter – E. coli beta-galactosidase enzyme inhibition, confirmation, counter-screen for EBI2 antagonist project, biochemical, luminescence, single concentration; shares compounds with EBI2 block; purified beta-galactosidase, luminescent Galacton Star, 15 min; inhibition, % at 5 µM; 2,400 tested, 1% active;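 active means replicate-average signal at least 3 plate SD below neutral wells, shown as high inhibition, flagging enzyme-inhibiting false positives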;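 further: higher means stronger loss of beta-gal luminescence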
A number is an active result; – = inactive; · = no result given.

SMILES	APJ antag	CXCR6 block	EBI2 block	APJ ag	CCR6 antagonist	TAG inh	EBI2 antag conf	EBI2 ag	bGal counter
Cc1cccc(C(=O)N=c2sccn2C)c1[N+](=O)[O-]	–	–	–	–	–	–	·	·	·
COc1ccc(-c2nc(N)ncc2-c2ccccc2OC)c(O)c1	–	–	45.9	–	–	·	–	–	–
N#CCC(C(=O)c1cccnc1)c1ccccc1 (centres undefined)	·	–	–	·	·	–	·	·	·
COc1cc(NC(=O)c2cc3nc(C4CC4)cc(C(F)(F)F)n3n2)c(OC)cc1Cl	–	–	38	–	–	·	–	–	–
O=C(/C=C/c1cccs1)N1CCN(Cc2ccc3c(c2)OCO3)CC1	–	–	64.3	–	–	·	–	–	–
COc1cc(NC(=O)COC(=O)CC(NC(C)=O)c2ccccc2)cc(OC)c1 (centres undefined)	–	–	–	–	–	·	·	·	·
CCOc1ccc2nc(COC(=O)c3cccs3)c(C(=O)c3ccccc3)[n+]([O-])c2c1	–	–	47	–	–	·	–	–	–
CC1(C)CC(=O)C2=C(C1)OC1=C(C(=O)CC(C)(C)C1)C2c1ccc(O)c([N+](=O)[O-])c1	–	–	–	–	–	–	·	·	·
Cc1[nH]c(=O)sc1C(=O)NCc1ccc([N+](=O)[O-])cc1	·	–	–	·	·	–	·	·	·
O=C(COc1ccccc1)NNc1nc2c(F)cc(F)cc2s1	–	–	–	–	–	–	·	·	·
COc1ccc(CCNC(=O)/C(C#N)=C/c2cccc(OCc3ccccc3)c2)cc1OC	–	–	53	–	–	·	–	–	–
CCCC(=O)NC(c1ccc(Cl)cc1)c1ccc2cccnc2c1O (centres undefined)	–	–	–	–	–	–	·	·	·
CSC(=Nc1ccccc1)C(C#N)c1nc2ccccc2[nH]1 (centres undefined)	–	–	57	–	–	–	–	–	–
O=C(NCc1ccc(Cl)cc1)C1CCN(S(=O)(=O)c2cccnc2)CC1	–	–	50.5	–	–	·	–	–	–
COc1ccc(OC)c(NC(=O)CS(=O)(=O)Cc2ccccc2)c1	–	–	–	–	–	–	·	·	·
Cc1cc(C)c(S(=O)(=O)N2CCN(C(=O)CCn3nc(C)c(C)c3C)CC2)c(C)c1	–	–	46.6	–	–	·	–	–	–
Cc1ccc(Nc2nc(-c3c(C)nc4ncccn34)cs2)cc1	–	–	–	–	–	·	·	·	·
COc1ccc(-n2nnnc2C(c2ccccc2)N2CCN(C/C=C/c3ccccc3)CC2)cc1 (centres undefined)	·	–	52.7	·	·	·	–	–	–
CCN1CCN(C(c2ccccc2)c2nnnn2Cc2ccc(OC)cc2)CC1 (centres undefined)	–	–	–	–	–	–	·	·	·
Cc1c(C(=O)N2CCN(c3ncccn3)CC2)oc2ccc(Cl)cc12	–	–	56.1	–	–	–	–	–	–
O=C1NN(c2cccc(Br)c2)C(=O)/C1=C\c1ccc(O)cc1	–	–	–	–	–	·	·	·	·
COc1ccc(CN(C(=O)c2cc(=O)c3ccccc3o2)C2CCS(=O)(=O)C2)cc1OC (centres undefined)	–	–	–	–	–	·	·	·	·
Cc1sc2ncnc(N3CCC(C(=O)NNC(=O)COc4ccc(Cl)cc4)CC3)c2c1C	·	–	51	·	–	–	–	–	–
O=C(N[C@H]1c2ccccc2C[C@H]1O)[C@H]1O[C@@H](n2ccc(=O)[nH]c2=O)[C@H](O)[C@@H]1O	·	–	–	·	·	·	·	·	·
O=C(c1ccc(Cl)cc1)c1oc2ccccc2c1CS(=O)c1ccc(Cl)cc1 (centres undefined)	–	–	51.8	–	–	·	50.6	–	–
SMILES	APJ antag	CXCR6 block	EBI2 block	APJ ag	CCR6 antagonist	TAG inh	EBI2 antag conf	EBI2 ag	bGal counter
CC1(C)c2[nH]c3ccccc3c2C[C@H]2C(=O)N(Cc3ccc(F)cc3)C(=O)N21	–	–	–	–	–	–	·	·	·
COc1cc(NC(=O)COC(=O)Cc2ccsc2)cc(OC)c1	–	–	–	–	–	–	·	·	·
COc1ccc(N(CC(=O)NCCSCc2ccc(C)cc2)S(=O)(=O)c2ccccc2)cc1	–	–	73.0	–	–	–	–	–	–
Cc1ccccc1-c1nc(CS(=O)(=O)CC(=O)N2CCOCC2)c(C)o1	–	–	–	–	–	·	·	·	·
Cc1cccc(C)c1NC(=O)CN(C)C(=O)CN1C(=O)NC(C)(C)C1=O	–	–	–	–	–	–	·	·	·
O=C(c1ccco1)N1CCN(C(=O)c2cc3c(s2)-c2ccccc2OC3)CC1	–	–	70	–	–	–	62	–	–
CN(/C=C/C(=O)C(F)(F)F)Cc1ccccc1	–	–	38.7	–	–	·	–	–	–
CCOc1ccc2nc(COC(=O)c3ccncc3)c(C(=O)c3ccccc3)[n+]([O-])c2c1	–	–	45	–	–	–	–	–	–
COc1ccc(N(CC(=O)NCCSCc2ccc(Cl)cc2)S(C)(=O)=O)cc1Cl	–	–	45.6	–	–	·	–	–	–
COCCNc1nc(Oc2ccc(CC(=O)OC)cc2)c2sc(-c3ccccc3)cc2n1	·	–	–	·	·	–	·	·	·
CCOC(=O)C1=CCN(S(=O)(=O)c2ccccc2C)C1c1cccc(Cl)c1 (centres undefined)	·	·	61	·	·	·	–	–	–
Cc1cc(C)n2[nH]c(=O)c(N=Nc3ccc(S(N)(=O)=O)cc3)c2n1	–	–	–	–	–	–	·	·	·
CC(=O)Nc1ccc2c(c1)C(=O)c1ccc(Cl)cc1-2	·	–	–	·	–	–	·	·	·

Compound activity (PubChem)
